The record followed here is ChEMBL document CHEMBL1152557, “Solution-phase parallel synthesis of substituted chalcones and their antiparasitary activity against Giardia lamblia” (Bioorg Med Chem, 2009).

Values after ≈ are worked out from the molar mass of the structure shown. Active and inactive are the calls of the source. The rule behind the calls is not given here.

What all share (assay type): functional, organism-based
Test [1] relates to Giardia intestinalis. Put plainly: Antigiardial activity against Giardia lamblia WB (ATCC 30957) trophozoites after 24 hrs by trypan blue assay. The following applies: Giardia duodenalis; for LC50: read-out: LD50 (the source's name). Put shortly: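 Mid-log trophozoites, ice-chilled 20 min and counted by hemocytometer, 1.5 × 10⁵ cells per well in 1.5 mL final volume, incubated 24 h at 37 °C with compounds (DMSO stock diluted in medium, DMSO ≤5% v/v) at 100 µg/mL, then 1–100 µg/mL for selected ones. Metronidazole 1–5 µg/mL and DMSO controls. Plates ice-chilled 20 min, cells resuspended, counted. Mortality by trypan blue staining and absence of motility. IC50 and LD50 by probit analysis.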

Test [2] deals with Enterococcus faecalis. Put plainly: Antimicrobial activity against Enterococcus faecalis ATCC 29212 up to 100 ug/mL by broth microdilution assay. (In broth dilution the organism is exposed to a series of concentrations in liquid medium.)
The subject of test [3] is Staphylococcus aureus. Put plainly: Antimicrobial activity against Staphylococcus aureus ATCC 29213 up to 100 ug/mL by broth microdilution assay.
The test system of test [4] is Pseudomonas aeruginosa. Put plainly: Antimicrobial activity against Pseudomonas aeruginosa ATCC 27853 up to 100 ug/mL by broth microdilution assay.
Test [5] relates to Escherichia coli. Put plainly: Antimicrobial activity against Escherichia coli ATCC 25922 up to 100 ug/mL by broth microdilution assay.
Test [6] deals with Giardia intestinalis. Put plainly: Antigiardial activity against Giardia lamblia WB (ATCC 30957) trophozoites assessed as mild activity after 24 hrs by trypan blue assay. Conditions: Giardia duodenalis. Put shortly:
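Mid-log trophozoites chilled on ice 20 min, resuspended and counted by hemocytometer; 1.5 × 10⁵ cells per well, final volume 1.5 mL, incubated 24 h at 37 °C with compound (DMSO stock diluted in medium, DMSO ≤5% v/v) at 100 µg/mL. Plates re-chilled on ice 20 min before counting. Mortality from trypan blue staining plus loss of motility. Controls: metronidazole 1–5 µg/mL, DMSO vehicle.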

The term IC50 denotes the concentration needed to halve the response being measured. As to `COc1ccc(C(=O)/C=C/c2ccccc2F)cc1`, in test [1], the midpoint of inhibition, the IC50, lay at 12.7 µg/mL (≈ 49.6 µM). For the same compound, the LC50 in test [1] came out at 1.99 µg/mL (≈ 7.77 µM). Further, the result in test [2], in test [3], in test [4] and in test [5] was inactive.

In the case of `COc1ccc(/C=C/C(=O)c2ccc(OC)cc2)cc1`, the result in test [2], in test [3], in test [4] and in test [5] was inactive. Also, the outcome in test [6] was Active.

Turning to `COc1ccc(C(=O)/C=C/c2ccc(Cl)cc2)cc1`, in test [1], the IC50 came to 15 µg/mL (≈ 55.1 µM). Further, the LC50 in test [1] was 7.52 µg/mL (≈ 27.6 µM). In addition, the outcome in test [2], in test [3], in test [4] and in test [5] was inactive.

For `Cc1ncc([N+](=O)[O-])n1CCO` [METRONIDAZOLE], in test [1], the IC50 stood at 2.88 µg/mL (≈ 16.8 µM) and the LC50 turned out to be 1.63 µg/mL (≈ 9.52 µM).

Compound `Cc1ccc(/C=C/C(=O)c2ccc(F)cc2)cc1` had an IC50 in test [1] of 15.3 µg/mL (≈ 63.7 µM). Moreover, in test [1], the LC50 was 9.67 µg/mL (≈ 40.2 µM). The result in test [2], in test [3], in test [4] and in test [5] was inactive.

For `COc1ccc(/C=C/C(=O)c2ccc(Cl)cc2)cc1`, the result in test [2], in test [3], in test [4] and in test [5] was inactive. In addition, the outcome in test [6] was Active.

Turning to `COc1ccc(/C=C/C(=O)c2ccccc2)cc1`, the result in test [2], in test [3], in test [4] and in test [5] was inactive. Also, in test [6], the result was Active.

Turning to `Cc1ccc(/C=C/C(=O)c2ccccc2)cc1`, the result in test [2], in test [3], in test [4] and in test [5] was inactive. Further, the outcome in test [6] was Active.

On to `COc1ccc(C(=O)/C=C/c2ccccc2)cc1`, for which the result in test [2], in test [3], in test [4] and in test [5] was inactive. Besides, the result in test [6] was Active.

In the case of `COc1ccc(C(=O)/C=C/c2ccc(OC)cc2OC)cc1`, the outcome in test [2], in test [3], in test [4] and in test [5] was inactive. In test [6], the outcome was Active.
